Diaphorase act: diaphorase activation or chemical reduction counter-screen. 190,000 compounds, 0.005% hits. activation factor at 20 µM. Diaphorase/resazurin coupled assay, resorufin fluorescence, 16 min; stronger effect = higher value; 1 = vehicle wells, 0 = NADH-free wells;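 active = diaphorase activity raised at least twofold by the compound at 20 µM; inactive = activation factor below 2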
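Material: purified diaphorase enzyme from Clostridium kluyveri / Medium: HEPES pH 7.4 buffer with MgCl2 and Tween 20 / Schedule: enzyme reaction of 16 min at room temperature / Measured by: resorufin fluorescence, excitation 544 nm, emission 590 nm / Evaluation: rise in resorufin formation, marking diaphorase activation or chemical reduction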
PMI act hi M6P: increases human PMI activity with near-saturating mannose 6-phosphate. P34949. coupled PMI enzyme assay, resazurin fluorescence, 20 min; stronger effect = higher value; 1 = untreated enzyme, 0 = substrate-free blank. activation factor at 20 µM. 190,000 compounds, 0.34% hits. AID 1216;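 active = activation factor of 2 or more at 20 µM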
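Test system: human phosphomannose isomerase with PGI, G6PDH, diaphorase coupling enzymes; Amount: PMI at 15 ng/mL final; Reagent: Mannose-6-phosphate 1.0 mM (near-saturating) plus 0.22 mM NADP+; Timing: 20 min, room temperature; Technique: resorufin fluorescence at Ex 544/Em 590 nm; Dosing: 20 µM single dose.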
ROMK primary: modulators of human ROMK potassium channel; P48048; Tet-inducible ROMK, thallium flux fluorescence; actives lie on both sides; B-score at 10 µM; 130,000 compounds, 2% hits; AID 1918;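 active = signal ratio slope over the read window, or its plate-corrected B-score, at least 3 SD from the plate mean, either direction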;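 note: B-score of the F/F0 ratio slope over 7 to 12 s after thallium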
Target sequence (P48048 whole entry, looked up): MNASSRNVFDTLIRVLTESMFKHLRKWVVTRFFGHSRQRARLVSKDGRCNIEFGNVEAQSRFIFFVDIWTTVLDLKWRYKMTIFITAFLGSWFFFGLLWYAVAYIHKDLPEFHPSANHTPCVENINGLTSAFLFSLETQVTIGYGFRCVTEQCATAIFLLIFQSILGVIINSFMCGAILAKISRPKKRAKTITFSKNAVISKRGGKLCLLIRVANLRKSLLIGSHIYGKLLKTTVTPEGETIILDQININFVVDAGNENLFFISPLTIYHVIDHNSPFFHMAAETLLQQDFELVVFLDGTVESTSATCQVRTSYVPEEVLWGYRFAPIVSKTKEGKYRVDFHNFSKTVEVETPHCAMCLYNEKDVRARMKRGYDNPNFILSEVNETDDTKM
G6PDH counter: inhibits Leuconostoc G6PDH, flagging false hits in G6PDH-based assays | Purified L. mesenteroides G6PDH, diaphorase/resazurin coupled fluorescence, 45 min | inhibition, % at 5 µM | 200,000 compounds, 0.12% hits | AID 1020; in the data active = inhibition above about 50%
PMI act: increases human mannose-6-phosphate isomerase activity; P34949; purified human PMI, coupled resazurin fluorescence, 20 min; stronger effect = higher value; 1 = vehicle control, 0 substrate-free wells; activation factor at 20 µM; 190,000 compounds, 0.005% hits; AID 1214;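 active = activation factor of 2 or more at 20 µM, relative to plate controls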
Diaphorase inh: diaphorase inhibition or chemical oxidation counter-screen; diaphorase resazurin-to-resorufin fluorescence, NADH, 16 min; bacterial (C. kluyveri) enzyme, not human; inhibition, % at 20 µM; 190,000 compounds, 0.69% hits; AID 1217;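 active = primary screen inhibition at 20 µM above a set limit, cut at about 50% in these data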;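 note: plate controls were DMSO with full reaction for no effect and wells lacking NADH for full effect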
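controls = No-NADH positive control and DMSO neutral control | system = Clostridium kluyveri diaphorase enzyme | timing = reaction incubation of 16 min at room temperature | signal = resorufin fluorescence 544/590 nm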
ROMK hit retest: retested hit modulating human ROMK potassium channel | shares compounds with ROMK primary | ROMK thallium flux, fluorescence ratio; stronger effect = lower value | normalized thallium flux (F/F0 slope) at 10 µM | 3,000 compounds, 54% hits | AID 1917;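 active = Flux at 10 µM at least 3 SD below or above vehicle control mean in one or both replicates; inconclusive = no clear call, values can overlap the other calls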
* = called active by the depositor; ? = inconclusive; nt = not tested or not shown. Rows were chosen to be rich in hits. Some 2.2% of all compounds tested hit in one or more screens of this group.

SMILES | Diaphorase act | PMI act hi M6P | ROMK primary | G6PDH counter | PMI act | Diaphorase inh | ROMK hit retest
COc1cccc(C(=O)C2CCCN(Cc3cccn3-c3cccnc3)C2)c1 (centres undefined) | 0.9 | 1 | -2.9* | 8 | 1 | 7 | 0.072
C=CC[n+]1c(-c2ccc(Cl)cc2Cl)csc1Nc1ccc(NC(C)=O)cc1 | 0.8 | 1 | 2.5* | 0 | 1 | 22 | 0.079
COc1ccccc1NNC(=O)c1cc(C(C)(C)C)nn1Cc1ccccc1 | nt | nt | nt | nt | nt | nt | 0.066*
CCOc1cc(C2C(C#N)=C(N)OC(C)=C2C(C)=O)c(Br)c(Br)c1OC(C)C (centres undefined) | 0.7 | 0.8 | -3.6* | 18 | 1.1 | 28 | 0.079
COc1cccc(NC(=S)N/N=C2\CC3CCC2(C)C3(C)C)c1 (centres undefined) | 0.9 | 1 | -0.76 | 5 | 0.9 | 7 | nt
O=C1C2C3C=CC(C3)C2C(=O)N1CCN1CCN(Cc2ccc([N+](=O)[O-])cc2)CC1 (centres undefined) | 0.9 | 1 | nt | -1 | 1 | 8 | nt
CC(NC(=O)Nc1ccc(Br)cc1)C(C)(C)C (centres undefined) | 1 | 1 | nt | 6 | 1 | -1 | nt
COc1ccc(/C=N/OC(=O)Nc2ccccc2OC)cc1 | 0.9 | 1 | 0.6 | 3 | 0.9 | 10 | nt
Cc1cccc(CCNC(=O)CCc2nnc(CCc3ccccc3)o2)n1 | 0.9 | 1 | 0.17 | 0 | 0.9 | 12 | nt
O=C(CNCCc1ccccc1)N1CCc2ccccc2C1 | 1 | 0.9 | 0.17 | 5 | 1.1 | 4 | nt
COc1cc(C(=O)N/N=C/c2sccc2C)cc(OC)c1OC | 0.8 | 0.9 | 5.1* | 3 | 0.9 | 18 | ?
CCc1ccc(C(=O)CSc2nc3cc(S(=O)(=O)N4CCOCC4)ccc3n2CC)cc1 | 0.8 | 1 | nt | -14 | 0.9 | 18 | nt
CC(=O)N1CCN(c2ccc([N+](=O)[O-])cc2)CC1 | 0.9 | 1 | 0.67 | 2 | 1 | 6 | nt
COCCCNC(=S)N/N=C/c1ccc(OC)c(Br)c1 | nt | nt | -1.1 | nt | nt | nt | nt
COc1ccc(/C=C2\SC(=S)N(CC3CCCO3)C2=O)cc1 (centres undefined) | nt | nt | 0.36 | nt | nt | nt | nt
CCOC(=O)c1c(C)n(-c2ccccc2)c2ccc(O)c(CN(C)C)c12 | 1 | 0.9 | -1.8* | -2 | 0.9 | 1 | ?
CCOC(=O)C1(CC2CCCCO2)CCN(Cc2ccccc2-c2ccco2)CC1 (centres undefined) | 0.9 | 0.9 | -1.3 | 15 | 1 | 5 | nt
CC(=C\c1ccccc1)/C=C1/SC(=S)N(C(C(=O)O)C(C)C)C1=O (centres undefined) | 1.1 | 1 | nt | 1 | 1 | -7 | 0.089
O=C(Cn1nnc(-c2ccccc2F)n1)NCc1ccco1 | 0.9 | 1 | 0.16 | 6 | 1 | 6 | nt
COc1ccc(NC(=O)c2cc(-c3cccc(OC)c3)on2)cc1 | 1 | 1 | -4.4* | -2 | 1 | 5 | 0.081
Cc1cccc(N=Cc2c(O)cc(C)oc2=O)c1 | 1 | 1 | 0.58 | 4 | 1.1 | -5 | nt
N=c1n(CC(=O)c2cccc([N+](=O)[O-])c2)c2ccccc2n1Cc1ccccc1 | 1 | 1.1 | nt | 1 | 1.1 | 3 | nt
CCn1cc(C(=O)OCC(=O)N(C)Cc2ccccc2)c(=O)c2ccc(C)nc21 | 0.9 | 1.1 | 2.9* | 4 | 1.1 | 8 | 0.078
COc1ccc(-n2nc(C#N)c(Cl)cc2=O)cc1 | 0.9 | 0.9 | -2.8* | 1 | 1 | 14 | 0.052*
O=C1C2C3C=CC(CC3)C2C(=O)N1/N=C/c1ccc(O)c(O)c1 (centres undefined) | 0.7 | 1.1 | nt | 6 | 0.8 | 32 | nt
SMILES | Diaphorase act | PMI act hi M6P | ROMK primary | G6PDH counter | PMI act | Diaphorase inh | ROMK hit retest
Cc1cc(N2CCN(C(c3ccccc3)c3ccccc3)CC2)n2ncnc2n1 | 0.9 | 0.9 | 1.5* | -1 | 0.8 | 14 | ?
O=C1CN(C(=O)/C=C/c2ccccc2F)c2ccccc2N1 | 0.8 | 0.9 | 0.62 | -1 | 1 | 15 | nt
Cc1oc(-c2cccs2)nc1CN1CC[C@@](O)(c2ccccc2)[C@H]2CCCC[C@@H]21 | 0.8 | 1 | -1.7 | 7 | 0.9 | 19 | nt
Cc1ccccc1C(=O)NNC(=O)C(=O)Nc1cccc(Cl)c1C | 1 | 0.9 | nt | 11 | 1 | -1 | nt
O=C(c1ccc(-c2cc(Cl)ccc2Cl)o1)N1CCOCC1 | nt | nt | -3.5* | 9 | nt | nt | 0.063*
COc1cc(CNCCN2CCOCC2)ccc1OCc1ccc(Cl)cc1 | 1 | 1.1 | -2.4 | -4 | 1 | 4 | nt
Cc1cc(N2CCOCC2)ccc1/C=C\[N+](=O)[O-] | 0.9 | 0.9 | -4.5* | -1 | 0.9 | 12 | 0.05*
C/C(Cn1nnc2ccccc21)=N\NC(=O)c1ccc(Br)cc1 | 1 | 1.1 | -0.2 | 1 | 1.1 | 2 | nt
COc1cc(/C=N/NC(=O)C(Cc2c[nH]c3ccccc23)NC(=O)OCC(C)C)cc([N+](=O)[O-])c1O (centres undefined) | 0.8 | 0.9 | nt | -15 | 1 | 18 | nt
O=C(NCC1COc2ccccc2O1)C1CCN(S(=O)(=O)c2cccc3nsnc23)CC1 (centres undefined) | 0.9 | 0.9 | nt | -3 | 0.9 | 10 | nt
CCn1cc(C(=O)OCC(=O)c2cc(C)n(-c3ccc(OC(F)F)cc3)c2C)c(=O)c2ccc(C)nc21 | 0.8 | 1 | -3.2* | 2 | 0.9 | 21 | 0.063*
Cc1cc2cc(C(c3nnnn3C(C)(C)C)N(Cc3ccco3)CC3CCCO3)c(=O)[nH]c2cc1C (centres undefined) | 0.9 | 0.9 | nt | 6 | 1 | 12 | nt
CCCCn1c(=N)n(CCOc2ccc(C)cc2)c2ccccc21 | 1 | 1.1 | -3.5* | 1 | 1.1 | 0 | 0.051*
Oc1cccc(NC(=S)N=Nc2c(O)[nH]c3ccccc23)c1 | nt | nt | 0.18 | nt | nt | nt | nt
N=C(N)SCc1cn(-c2ccccc2)nc1-c1ccc(Br)cc1 | 1.7 | 1 | -2.1* | -3 | 0.9 | -66 | 0.055*
O=[N+]([O-])c1c(Nc2ccccn2)cc(Cl)c2nonc12 | nt | nt | -8.6* | nt | nt | nt | 0.043*
Cc1ccc(NS(=O)(=O)c2cc3c4c(cccc4c2)C(=O)NC3=O)cc1 | 1 | 1.1 | 1.7* | 0 | 1.1 | 2 | ?
